In series [1] the test system is Staphylococcus aureus. Nature of the series: Inhibition of biofilm formation in Staphylococcus aureus 8325-4 after 24 hrs by microtiter plate assay. In kind it is functional, organism-based. The conditions noted are these: for EC50: Staphylococcus aureus, 8325-4, 24 h. The method, boiled down: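 Static 96-well crystal-violet assay with S. aureus 8325-4. Inoculum came from an overnight BHI agar culture, suspended in 0.9% NaCl to McF 0.5, 5 μL per well into TS medium containing compounds as monosodium salts at […]. Plates ran 24 h at 37 °C. Wells were rinsed three times, stained with 1% crystal violet for 15 min and eluted with 96% ethanol. Read at A630, at least triplicate.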

For series [2], the system named is Staphylococcus aureus. Put plainly: Toxicity in Staphylococcus aureus 8325-4 assessed as inhibition of bacterial growth. In kind it is organism-based.
Series [3] relates to Staphylococcus aureus. Put plainly: Disruption of biofilm formation in Staphylococcus aureus 8325-4 after 24 hrs by microtiter plate assay. In kind it is functional, organism-based.
Series [4] has as its system Staphylococcus aureus. Nature of the series: Antibacterial activity against Staphylococcus aureus ATCC 29213 by microbroth dilution method. In kind it is functional. In outline:
(§1)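 Standard broth microdilution in Mueller-Hinton broth gave MICs. For the combination lines, enrofloxacin MIC was measured with the tested compound present at the stated concentration.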
In general terms: In broth dilution the organism is exposed to a series of concentrations in liquid medium.

Series [5] relates to Staphylococcus aureus. Nature of the series: Antibacterial activity against Staphylococcus aureus 8325-4 by microbroth dilution method. In kind it is functional. In outline: as §1
The subject of series [6] is Staphylococcus aureus. Put plainly: Antibacterial activity against methicillin-resistant Staphylococcus aureus N315 by microbroth dilution method. In kind it is functional. The method, boiled down: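 MIC against methicillin-resistant S. aureus N315, determined by standard microbroth dilution in Mueller-Hinton broth.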
Series [7] deals with Staphylococcus aureus. Nature of the series: Inhibition of biofilm formation in Staphylococcus aureus 8325-4 at 8 mM after 24 hrs by microtiter plate assay in presence of glucose. In kind it is functional. The conditions noted are these: 8325-4, 24 h. The method, boiled down:
(§2)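 Same static crystal-violet biofilm protocol as above, with 1% glucose added to the TS medium. S. aureus 8325-4 grew 24 h at 37 °C with the compound. Adherent cells were stained with crystal violet, eluted in ethanol and read at A630. Means come from three independent experiments.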

The subject of series [8] is Staphylococcus aureus. Put plainly: Inhibition of biofilm formation in Staphylococcus aureus 8325-4 at […] after 24 hrs by microtiter plate assay in presence of glucose. In kind it is functional, organism-based. In outline: as §2
The subject of series [9] is Staphylococcus aureus. Nature of the series: Antibacterial activity against Staphylococcus aureus ATCC 29213 assessed as reduction of enrofloxacin MIC at 1 ug/ml by microbroth dilution method. In kind it is functional. The method, boiled down: as §1
In series [10] the test system is Staphylococcus aureus. Nature of the series: Antibacterial activity against Staphylococcus aureus ATCC 29213 assessed as reduction of enrofloxacin MIC at 8 ug/ml by microbroth dilution method. In kind it is functional. The method, boiled down: as §1
The test system of series [11] is Staphylococcus aureus. Put plainly: Antibacterial activity against Staphylococcus aureus ATCC 29213 assessed as reduction of enrofloxacin MIC at 32 ug/ml by microbroth dilution method. In kind it is functional. The method, boiled down:
as §1

The subject of series [12] is Staphylococcus aureus. Nature of the series: Antibacterial activity against Staphylococcus aureus 8325-4 assessed as reduction of enrofloxacin MIC at 1 ug/ml by microbroth dilution method. In kind it is functional. The method, boiled down:
as §1

For series [13], the system named is Staphylococcus aureus. Put plainly: Antibacterial activity against Staphylococcus aureus 8325-4 assessed as reduction of enrofloxacin MIC at 8 ug/ml by microbroth dilution method. In kind it is functional. In outline: as §1
Series [14] concerns Staphylococcus aureus. Put plainly: Antibacterial activity against Staphylococcus aureus 8325-4 assessed as reduction of enrofloxacin MIC at 32 ug/ml by microbroth dilution method. In kind it is functional. In outline: as §1
Series [15] relates to Staphylococcus aureus. Nature of the series: Antibacterial activity against methicillin-resistant Staphylococcus aureus N315 assessed as reduction of enrofloxacin MIC at 1 ug/ml by microbroth dilution method. In kind it is functional. The method, boiled down: (§3)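 Standard microbroth dilution in Mueller-Hinton broth against methicillin-resistant S. aureus N315. The enrofloxacin MIC was determined with the test compound added to the broth.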

The subject of series [16] is Staphylococcus aureus. Nature of the series: Antibacterial activity against methicillin-resistant Staphylococcus aureus N315 assessed as reduction of enrofloxacin MIC at 8 ug/ml by microbroth dilution method. In kind it is functional. The method, boiled down:
as §3

Series [17] relates to Staphylococcus aureus. Put plainly: Antibacterial activity against methicillin-resistant Staphylococcus aureus N315 assessed as reduction of enrofloxacin MIC at 32 ug/ml by microbroth dilution method. In kind it is functional. In outline: as §3

In brackets after ≈: the same amount, converted by molar mass. Activity calls are given as the source filed them. No cut-off for these calls is given here.

The term EC50 denotes the concentration needed to bring the measured effect to its halfway point. In series [1], `COc1cc(C2Oc3cc(-c4cc(=O)c5c(O)cc(O)cc5o4)ccc3OC2CO)ccc1O` (racemic) returned an MBIC of 32 µM and an EC50 of 4 µg/mL (≈ 8.61 µM). Moreover, the Activity entry in [2] was “Non-toxic”. Also, the outcome in series [3] was inactive.
In series [1], `COc1cc(C2Oc3c(O)cc(-c4cc(=O)c5c(O)cc(O)cc5o4)cc3C2CO)ccc1O` (stereo unspecified) returned an MBIC greater than 124 µM and an EC50 of 64 µg/mL (≈ 138 µM). For the same compound, in [2], the Activity entry was “Non-toxic”. The outcome in [3] was inactive.
The like results for `COc1cc([C@H]2Oc3cc(-c4cc(=O)c5c(O)cc(O)cc5o4)ccc3O[C@@H]2CO)ccc1O` [HYDNOCARPIN] were, in that order, 64 µM, 16 µg/mL (≈ 34.5 µM), “Non-toxic” and “inactive”.
The like results for `COc1cc(C2Oc3cc([C@H]4Oc5cc(O)cc(O)c5C(=O)[C@@H]4O)ccc3OC2CO)ccc1O` (stereo partly specified) [SILIBININ] were, in that order, greater than 124 µM, 64 µg/mL (≈ 133 µM), “Non-toxic” and “inactive”.
The like results for `COc1cc([C@H]2Oc3ccc(-c4cc(=O)c5c(O)cc(O)cc5o4)cc3O[C@@H]2CO)ccc1O` were, in that order, 64 µM, 16 µg/mL (≈ 34.5 µM), “Non-toxic” and “inactive”.
In series [1], `COc1cc([C@H]2Oc3ccc([C@H]4Oc5cc(O)cc(O)c5C(=O)[C@@H]4O)cc3O[C@@H]2CO)ccc1O` [ISOSILYBIN A] registered an MBIC of 124 µM and an EC50 of 32 µg/mL (≈ 66.3 µM). Also, the Activity result in series [2] was “Non-toxic”. In series [3], the result was inactive.
The like results for `COc1cc([C@H]2Oc3cc(-c4oc5cc(O)cc(O)c5c(=O)c4O)ccc3O[C@@H]2CO)ccc1O` were, in that order, 64 µM, 16 µg/mL (≈ 33.3 µM), “Non-toxic” and “inactive”.
A word on the MIC: it is the lowest concentration that inhibits growth of the organism. As to `CCN1CCN(c2cc3c(cc2F)c(=O)c(C(=O)O)cn3C2CC2)CC1` [ENROFLOXACIN], the MIC was found to be 1 µg/mL (≈ 2.78 µM) in [4], 0.5 µg/mL (≈ 1.39 µM) in [5] and 2 µg/mL (≈ 5.56 µM) in series [6].
For orientation: inhibition means the relative decrease from the control value, in per cent. In the case of `COc1cc([C@@H]2Oc3cc(-c4cc(=O)c5c(O)cc(O)cc5o4)ccc3O[C@H]2CO)ccc1O`, the MBIC in series [1] worked out at 8 µM. In series [1], this compound registered a 50% effective concentration (EC50) of 2 µg/mL (≈ 4.31 µM). Besides, the Activity result in series [2] is recorded as “Non-toxic”. The outcome in [3] was inactive. For the same compound, the inhibition at 8000 µM in series [7] turned out to be 80%. The inhibition result in [8] is “Active”. The MIC in series [9] was found to be 0.25 µg/mL; in series [10], 0.0625 µg/mL; in series [11], 0.0625 µg/mL; in series [12] it was 0.125 µg/mL; in series [13], 0.0625 µg/mL; in series [14] it was 0.0625 µg/mL. The MIC in series [15] amounted to 1 µg/mL; in series [16], 0.5 µg/mL; in series [17] it was 0.5 µg/mL.
